SMILES strings stand for the structures.

In test [1] the test system is Rattus norvegicus. As to the kind of experiment: Antiallergic activity in iv dosed Sprague-Dawley rat assessed as inhibition of egg albumin-induced passive cutaneous anaphylaxis after 15 to 25 mins relative to disodium cromoglycate.
Test [2] concerns Rattus norvegicus. In words: Antiallergic activity in iv dosed Sprague-Dawley rat assessed as inhibition of egg albumin-induced passive cutaneous anaphylaxis after 15 to 25 mins relative to disodium cromoglycate. It counts as functional. The method, boiled down:
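Reaginic antiserum from rats immunized with 1.25 mg egg albumin sc plus H. pertussis vaccine ip, bled 11 days later. Recipient rats sensitized intradermally with two antiserum dilutions in 0.1 mL saline. Challenged 24 h later iv with 1.0 mL buffered saline (pH 7.2) holding 1.0 mg albumin, 0.5% Evans blue and test compound. Usually three doses (fivefold increments), ≥5 rats per group.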

Regarding `CC(C)[S+]([O-])c1ccc2oc3ccc(C(=O)O)cc3c(=O)c2c1` (stereo not given), in test [1], the RPCA relative potency was 4.

In the case of `CS(=O)(=O)c1ccc2oc3ccc(C(=O)O)cc3c(=O)c2c1`, the RPCA relative potency in test [1] came to 7.

Take `CCCCOc1cc([S+](C)[O-])cc2c(=O)c3cc(C(=O)O)ccc3oc12` (stereo not given): the “fold change (FC)” value in test [2] was 260. Also, the RPCA relative potency in test [1] stood at 260.

Regarding `CC(=O)c1ccc2oc3ccc(C(=O)O)cc3c(=O)c2c1`, the RPCA relative potency in test [1] was 6.

Consider `CCC(=O)c1ccc2oc3ccc(C(=O)O)cc3c(=O)c2c1`, for which the RPCA relative potency in test [1] came to 2.

On to `CC(C)C(=O)c1ccc2oc3ccc(C(=O)O)cc3c(=O)c2c1`, for which, in test [1], the RPCA relative potency was 3.

Regarding `O=C(O)c1ccc2oc3ccc(C(=O)C4CC4)cc3c(=O)c2c1`, in test [1], the RPCA relative potency was determined as 3.

In the case of `O=C(O)c1ccc2oc3ccc(C(=O)C4CCCC4)cc3c(=O)c2c1`, the RPCA relative potency in test [1] worked out at 2.

For `CSc1ccc2oc3ccc(C(=O)O)cc3c(=O)c2c1`, the RPCA relative potency in test [1] worked out at 5.

For the compound `CC(C)Sc1ccc2oc3ccc(C(=O)O)cc3c(=O)c2c1`, in test [1], the RPCA relative potency was 2.

Regarding `COc1cc(OC)c2oc3ccc(C(=O)O)cc3c(=O)c2c1`, the RPCA relative potency in test [1] turned out to be 6.

Consider `COc1cc2oc3ccc(C(=O)O)cc3c(=O)c2cc1OC`, for which the RPCA relative potency in test [1] came out at 2.

`COc1cc(OC)c2c(=O)c3cc(C(=O)O)ccc3oc2c1`: the RPCA relative potency in test [1] was found to be 0.1.

In the case of `Cc1cc(C)c2oc3ccc(C(=O)O)cc3c(=O)c2c1`, the RPCA relative potency in test [1] is 1.

For `Cc1cc2oc3ccc(C(=O)O)cc3c(=O)c2cc1C`, in test [1], the RPCA relative potency was 0.2.

`Cc1ccc2oc3ccc(C(=O)O)cc3c(=O)c2c1C`: the RPCA relative potency in test [1] worked out at 0.2.

On to `CCOc1cc([S+](C)[O-])cc2c(=O)c3cc(C(=O)O)ccc3oc12` (stereo not given), for which, in test [1], the RPCA relative potency was 80.

On to `CCCOc1cc([S+](C)[O-])cc2c(=O)c3cc(C(=O)O)ccc3oc12` (stereo not given), for which the RPCA relative potency in test [1] came out at 50.

For the compound `CC(C)Oc1cc([S+](C)[O-])cc2c(=O)c3cc(C(=O)O)ccc3oc12` (stereo not given), the RPCA relative potency in test [1] is 190.

Regarding `CCCCCOc1cc([S+](C)[O-])cc2c(=O)c3cc(C(=O)O)ccc3oc12` (stereo not given), the RPCA relative potency in test [1] stood at 90.

Take `CC(C)CCOc1cc([S+](C)[O-])cc2c(=O)c3cc(C(=O)O)ccc3oc12` (stereo not given): in test [1], the RPCA relative potency was found to be 100.

For `C[S+]([O-])c1cc(OC2CCCC2)c2oc3ccc(C(=O)O)cc3c(=O)c2c1` (stereo not given), the RPCA relative potency in test [1] stood at 100.

Turning to `CCCCCCCCOc1cc([S+](C)[O-])cc2c(=O)c3cc(C(=O)O)ccc3oc12` (stereo not given), in test [1], the RPCA relative potency was found to be 35.

For `C[S+]([O-])c1ccc2oc3ccc(C(=O)O)cc3c(=O)c2c1` (stereo not given) [TIXANOX], the RPCA relative potency in test [1] amounted to 25.
